In ChEMBL document CHEMBL5113504, “Discovery of potent benzoxaborole inhibitors against SARS-CoV-2 main and dengue virus proteases” (Eur J Med Chem, 2022):
Active and inactive are the calls of the source. No cut-off for these calls is given here.

Key:
[1] = target: T1, Replicase polyprotein 1ab (Severe acute respiratory syndrome coronavirus 2, UniProt P0DTD1); experiment: Chemical stability of the compound in SARS-CoV-2 main protease assay buffer assessed as SARS-CoV-2 main protease-mediated amide bond cleavage at 100 uM measured after 8 hrs by HPLC based UV-Vis analysis; assay type: ADME; details: severe acute respiratory syndrome coronavirus 2, buffer
Outline: (§1)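 Compound incubated with isolated protease (SARS-CoV-2 Mpro or DENV-2 protease) in that enzyme's assay buffer for 8 h; remaining compound quantified by HPLC with UV/Vis detection (peak AUC).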

[2] = target: Replicase polyprotein 1ab (Severe acute respiratory syndrome coronavirus 2) (UniProt P0DTD1); experiment: Reversible inhibition of C-terminal His tagged SARS CoV-2 main protease transfected in Escherichia coli BL21 (DE3) at 100 uM preincubated for 2 hrs followed by dilution to 3 uM and substrate addition measured after 15 mins by fluorimetric assay; details: time 135.0 min
Huh-7 = experiment: Cytotoxicity against human Huh-7 cells infected with Dengue virus serotype 2 assessed as reduction in cell viability by celltiter-blue assay; assay type: toxicity, cell-based
Outline: (§2)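 CellTiter-Blue viability in HeLa reporter cells or Huh-7 cells, on plates run in parallel with the reporter or titer-reduction assay under the same treatment; each concentration in triplicate.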

Genome polyprotein [3] = target: T2, Genome polyprotein (dengue virus type 2, UniProt P29990); experiment: Inhibition of full length DENV2 NS2B-NS3 protease in human HeLa cells expressing luciferase reporter gene incubated for 24 hrs by luminescence analysis; assay type: cell-based
Outline: (§3)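 Stable DENV2pro reporter HeLa cells seeded at 2×10^4 per well and dosed immediately; 24 h at 37 °C, lysed 15 min, coelenterazine (2.75 μM in PBS) injected, luminescence read 5 s. Triplicates; % inhibition vs untreated cells; EC50 by 4-parameter fit with cell-free background subtraction.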

[4] = target: Replicase polyprotein 1ab (Severe acute respiratory syndrome coronavirus 2) (UniProt P0DTD1); experiment: Potency index, ratio of boceprevir IC50 to test compound IC50 for inhibition of C-terminal His tagged SARS CoV-2 main protease transfected in Escherichia coli BL21 (DE3) using 2-Abz-Ser-AlaVal-Leu-Gln-Ser-Gly-Tyr(3-NO2)-Arg-OH as substrate preincubated for 15 mins followed by substrate addition and measured after 15 mins by FRET assay; details: time 30.0 min
[5] = target: Replicase polyprotein 1ab (Severe acute respiratory syndrome coronavirus 2) (UniProt P0DTD1); experiment: […] inhibition of C-terminal His tagged SARS CoV-2 main protease transfected in Escherichia coli BL21 (DE3) assessed as decrease in Vmax with constant Km using varying concentrations of 2-Abz-Ser-AlaVal-Leu-Gln-Ser-Gly-Tyr(3-NO2)-Arg-OH as substrate by Michaelis-Menten analysis
Genome polyprotein [6] = target: T2, Genome polyprotein; experiment: Chemical stability of the compound in DENV2 NS2B-NS3 protease assay buffer assessed as DENV2 NS2B-NS3 protease-mediated amide bond cleavage by measuring reduction in AUC at 100 uM measured after 8 hrs by HPLC analysis; assay type: ADME; details: dengue virus type 2, buffer; outline: as §1
HeLa [7] = experiment: Cytotoxicity against human HeLa cells expressing luciferase-based DENV-2 protease reporter system assessed as reduction in cell viability by celltiter-blue assay; assay type: toxicity; outline: as §2
[8] = target: T1, Replicase polyprotein 1ab; experiment: Inhibition of C-terminal His tagged SARS CoV-2 main protease transfected in Escherichia coli BL21 (DE3) using 2-Abz-Ser-AlaVal-Leu-Gln-Ser-Gly-Tyr(3-NO2)-Arg-OH as substrate preincubated for 15 mins followed by substrate addition and measured after 15 mins by FRET assay
[9] = target: T1, Replicase polyprotein 1ab; experiment: Inhibition of C-terminal His tagged SARS CoV-2 main protease transfected in Escherichia coli BL21 (DE3) assessed as inhibition constant by Michaelis-Menten analysis
[10] = target: Genome polyprotein (dengue virus type 2) (UniProt P29990); experiment: Inhibition of full length DENV2 NS2B-NS3 protease in human HeLa cells expressing luciferase reporter gene at 12.5 uM incubated for 24 hrs by luminescence analysis relative to control; assay type: cell-based; outline: as §3
dengue virus type 2 = experiment: Antiviral activity against Dengue virus serotype 2 infected in Huh-7 cells assessed as reduction in virus titer at 12.5 uM incubated for 48 hrs followed by infection of Vero E6 cells with supernatant and measured after 7 days by crystal violet staining based analysis relative to control; assay type: functional; set-up: scale not given: the % may be the effect or the level left; details: time 9 day
Outline: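 Huh-7 cells (1×10^4/well, overnight) infected with DENV-2 at MOI 1 for 2 h, medium changed, compound added; 48 h, triplicate supernatants pooled. Titer by plaque assay: Vero E6 infected 1 h with 10^-1 to 10^-6 dilutions, plaque medium 7 days, formaldehyde-fixed, crystal violet stained, plaques counted.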

[11] = target: Replicase polyprotein 1ab (Severe acute respiratory syndrome coronavirus 2) (UniProt P0DTD1); experiment: Inhibition of C-terminal His tagged SARS CoV-2 main protease transfected in Escherichia coli BL21 (DE3) at 50 uM incubated in presence of DTT
Outline: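 Mpro fluorogenic inhibition assay repeated with 1 mM DTT added to the assay buffer.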

HeLa [12] = experiment: Cytotoxicity against human HeLa cells expressing renilla luciferase reporter construct assessed as reduction in cell viability at 12.5 uM by luciferase based analysis; assay type: toxicity
[13] = target: Replicase polyprotein 1ab (Severe acute respiratory syndrome coronavirus 2) (UniProt P0DTD1); experiment: Inhibition of C-terminal His tagged SARS CoV-2 main protease transfected in Escherichia coli BL21 (DE3) using 2-Abz-Ser-AlaVal-Leu-Gln-Ser-Gly-Tyr(3-NO2)-Arg-OH as substrate at 50 uM preincubated for 15 mins followed by substrate addition and measured after 15 mins by FRET assay relative to control; details: time 30.0 min
[14] = Permeability of compound in PBS at pH 7.4 measured after 5 hrs by HPLC-UV based PAMPA assay; assay type: ADME; details: pH 7.4, 5 h
[15] = target: Replicase polyprotein 1ab (Severe acute respiratory syndrome coronavirus 2) (UniProt P0DTD1); experiment: Binding affinity to C-terminal His tagged SARS CoV-2 main protease transfected in Escherichia coli BL21 (DE3) assessed as covalent bond formation by measuring mass adduct at 100 uM by ESI-TOF analysis
Outline: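 Compounds at 100 μM incubated with active Mpro (3 μM) in 50 mM Tris-HCl pH 7.4, 100 mM NaCl, 20% v/v ethylene glycol, 0.0016% Brij 58; adducts sought by LC-ESI-TOF MS, C18 column, water/acetonitrile with 0.1% formic acid gradient, negative mode.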

Trypsin = Trypsin (Homo sapiens, UniProt P07477+P07478+P35030); experiment: Inhibition of trypsin (unknown origin) using Boc-Val-Pro-Arg-AMC as substrate assessed as enzymatic cleavage preincubated for 15 mins followed by substrate addition and measured after 15 mins by Continuous fluorimetric assay; assay type: protein assay
[16] = Selectivity index, ratio of CC50 for cytotoxicity against human HeLa cells expressing luciferase-based DENV-2 protease reporter system to EC50 for inhibition of full length DENV2 NS2B-NS3 protease in human HeLa cells expressing luciferase reporter gene; assay type: toxicity, cell-based; details: read-out: Ratio CC50/EC50
[17] = Selectivity index, ratio of EC50 for inhibition of full length DENV2 NS2B-NS3 protease in human HeLa cells expressing luciferase reporter gene to IC50 for inhibition of C-terminal His tagged SARS CoV-2 main protease transfected in Escherichia coli BL21 (DE3); assay type: cell-based

| Compound | EC50 (Genome polyprotein [3]) | Stability (Genome polyprotein [6]) | CC50 (HeLa [7]) | IC50 [8] | inhibition [10] | Activity (HeLa [12]) | inhibition [13] | permeability [14] | also measured |
| --- | --- | --- | --- | --- | --- | --- | --- | --- | --- |
| O=C(Nc1ccc2c(c1)B(O)OC2)c1cccc(OCc2ccccc2)c1 | 2.4 µM | Stable | 55.2 µM | 6.1 µM | 81.2% | Non-Toxic | 99.6% | Permeable | Stability [1]: Stable; inhibition [2]: Active; Activity (Huh-7): Non-Toxic; Ratio IC50 [4]: 3; inhibition [5]: Active; Ki [9]: 6.2 µM; Activity (dengue virus type 2): 67.4%; inhibition [11]: Active |
| CC(C)(C)NC(=O)N[C@H](C(=O)N1C[C@H]2[C@@H]([C@H]1C(=O)NC(CC1CCC1)C(=O)C(N)=O)C2(C)C)C(C)(C)C (stereo partly specified) |  |  |  |  |  |  | 70.8% |  | Activity [15]: Active |
| N=C(N)Nc1ccc(C(=O)Nc2ccc3c(c2)B(O)OC3)cc1 |  |  | > 200 µM | 13.9 µM | 23% | Non-Toxic | 87.4% |  | Stability [1]: Stable; IC50 (Trypsin): 61.4 µM; inhibition [11]: Active |
| O=C(Nc1ccc2c(c1)B(O)OC2)c1cccc(OCc2c(Cl)cccc2Cl)c1 |  |  | 39.7 µM |  |  |  | 32.6% | Permeable | selectivity ratio [16]: 74 |
| N=C(N)Nc1ccc2c(c1)B(O)OC2 |  |  | > 100 µM | 10 µM | < 10% | Non-Toxic | 88% | Impermeable | inhibition [11]: Active |
| Cc1cccc(COc2cccc(C(=O)Nc3ccc4c(c3)B(O)OC4)c2)c1 |  |  | 72.6 µM | 59.8 µM | 85.2% |  | 55.5% |  | Activity (Huh-7): Non-Toxic; Activity (dengue virus type 2): 72.6% |
| O=C(Nc1cccc(B(O)O)c1)c1cccc(OCc2ccccc2)c1 | 12.5 µM |  | > 50 µM |  | 65.1% | Non-Toxic | < 10% | Permeable | Ratio [17]: 5 |
| O=C(Nc1ccc2c(c1)B(O)OC2)c1cccc(OCc2ccc(Cl)cc2)c1 |  | Stable | 75.3 µM |  |  |  | 43.5% |  |  |
| O=C(Nc1ccc2c(c1)B(O)OC2)c1ccc(OCc2ccc(Cl)cc2)cc1 | 14.5 µM | Stable | > 50 µM |  | 31.3% |  | 20.4% | Permeable |  |
| O=C(NCc1ccc(B(O)O)cc1)c1cccc(OCc2ccccc2)c1 | 14 µM |  | > 50 µM |  | 29.3% |  | 18.5% |  | Ratio [17]: 5 |
| O=C(Nc1cccc(C(=O)Nc2ccc3c(c2)B(O)OC3)c1)c1ccccc1 | 13.1 µM |  | > 200 µM | 52.3 µM | 51.5% |  | 45.6% |  | Stability [1]: Stable |
| O=C(Nc1ccc2c(c1)B(O)OC2)c1ccc(Oc2ccccc2)cc1 | 3.5 µM | Stable | > 50 µM |  | 79.7% |  | 19.5% | Permeable |  |
